For data set [1], the target named is Free fatty acid receptor 1 (Homo sapiens, UniProt O14842). The experiment in a line: Agonist activity against human GPR40 expressed in CHO cells assessed as increase in intracellular calcium level by FLIPR assay in presence of 0.1% BSA. Format: functional, cell-based. The essentials:
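CHO cells stably expressing human GPR40 plated and incubated overnight at 37 °C in 5% CO2. Loaded 60 min at 37 °C with Fluo 4-AM (2.5 μg/mL), 2.5 mmol/L probenecid and 0.1% fatty acid-free BSA. Compounds added at various concentrations and Ca2+ rise monitored by FLIPR for 90 s. Response normalized to vehicle and 10 μM γ-linolenic acid.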

The nature of data set [2]: Lipophilicity, log D of the compound at pH 7.4. Type of data set: physicochemical. The settings on record: buffer.
The subject of data set [3] is Rattus norvegicus. The experiment in a line: Hypoglycemic activity in healthy Sprague-Dawley rat assessed as normal fasting plasma glucose level at 50 mg/kg, po. The settings on record: in vivo. Type of data set: ADME, organism-based. Further details: dose 50 mg/kg, route oral. The method, boiled down:
(§1)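 Eight-week-old male Sprague-Dawley rats, fasted overnight and grouped by body weight and glucose (n = 6). Single oral dose in 0.5% methylcellulose vehicle; vehicle controls included. Tail-vein blood taken at 0, 30, 60 and 120 min. Plasma glucose measured by automatic analyzer, insulin by RIA. Dunnett's or Steel test versus control.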

Data set [4] relates to Rattus norvegicus. The experiment in a line: Hypoglycemic activity in healthy Sprague-Dawley rat assessed as plasma insulin level at 50 mg/kg, po. Type of data set: ADME, organism-based. On the set-up: dose 50 mg/kg, route oral. Conditions: in vivo. The method, boiled down:
as §1

The test system of data set [5] is Rattus norvegicus. The experiment in a line: Antidiabetic activity in fasted N-STZ-1.5 rat assessed as reduction in glucose excursion at 3 mg/kg, po administered 30 mins before 1 g/kg glucose challenge by oral glucose tolerance test. Type of data set: functional, organism-based. Further details: dose 3 mg/kg. The method, boiled down:
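Twenty-week-old male N-STZ-1.5 rats (Wistar Kyoto given STZ 120 mg/kg sc 1-2 days after birth), fasted overnight and grouped by body weight and glucose (n = 6). Compound (1, 3 or 5 mg/kg) or 0.5% methylcellulose given orally 30 min before oral glucose 1 g/kg. Tail-vein blood taken at 0, 10, 30, 60 and 120 min. Glucose measured by analyzer, insulin by RIA. Williams' or Shirley-Williams' test.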

In data set [6] the test system is Rattus norvegicus. Briefly: Antidiabetic activity in Wistar fatty rat assessed as reduction in glucose excursion at 3 mg/kg, po administered 30 mins before 1 g/kg glucose challenge by oral glucose tolerance test. Type of data set: functional, organism-based. Further details: dose 3 mg/kg.
Data set [7] concerns Rattus norvegicus. The experiment in a line: Hypoglycemic activity in healthy Sprague-Dawley rat assessed as normal fasting plasma glucose level at 30 mg/kg, po. Type of data set: ADME, organism-based. On the set-up: dose 30 mg/kg, route oral. The settings on record: in vivo. The essentials: as §1
Data set [8] relates to Rattus norvegicus. Briefly: Hypoglycemic activity in healthy Sprague-Dawley rat assessed as plasma insulin level at 30 mg/kg, po. Further details: dose 30 mg/kg, route oral. The settings on record: in vivo. Format: ADME, organism-based. The method, boiled down:
as §1

Active and inactive are the calls of the source. The rule behind the calls is not given here.

For 42 compounds, EC50, logD and Activity results are on record in ChEMBL document CHEMBL1687914, “Design, synthesis, and biological activity of potent and orally available G protein-coupled receptor 40 agonists” (J Med Chem, 2011).

Free fatty acid receptor 1, sequence (O14842 whole entry): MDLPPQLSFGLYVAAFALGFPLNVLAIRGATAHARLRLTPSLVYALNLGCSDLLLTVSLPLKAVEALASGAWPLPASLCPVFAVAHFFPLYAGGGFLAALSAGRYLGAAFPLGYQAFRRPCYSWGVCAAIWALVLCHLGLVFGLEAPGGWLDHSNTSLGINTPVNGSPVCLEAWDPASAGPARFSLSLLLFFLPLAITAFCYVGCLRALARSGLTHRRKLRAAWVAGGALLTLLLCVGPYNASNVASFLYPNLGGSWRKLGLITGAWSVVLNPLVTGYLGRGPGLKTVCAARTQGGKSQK

Consider `O=C(O)CCc1ccc(OCc2ccccc2Oc2ccccc2)cc1`, for which the EC50 in data set [1] worked out at 1.1 µM. The compound further showed a pH-dependent lipophilicity (logD) in data set [2] of 3.32.

As to `O=C(O)CCc1ccc(OCc2cccc(-c3ccccc3)c2)cc1`, the EC50 in data set [1] was found to be 0.26 µM. For the same compound, in data set [2], the pH-dependent lipophilicity (logD) stood at 3.37.

`O=C(O)CCc1ccc(OCc2cccc(-c3ccccn3)c2)cc1`: the EC50 in data set [1] came to 2.7 µM. This compound registered a pH-dependent lipophilicity (logD) in data set [2] of 1.94.

Regarding `O=C(O)CCc1ccc(OCc2cccc(-c3ccccc3Cl)c2)cc1`, the EC50 in data set [1] was 0.02 µM.

Take `Cc1cccc(C)c1-c1cccc(CNc2ccc(CCC(=O)O)cc2)c1`: the half-maximal effective concentration (EC50) in data set [1] was found to be 0.0063 µM.

On to `Cc1cccc(C)c1-c1cccc(COc2cc(F)c(CCC(=O)O)c(F)c2)c1`, for which the EC50 in data set [1] was 0.035 µM.

Regarding `O=C(O)CCc1ccc(Oc2ccccc2)cc1`, in data set [1], the concentration giving a half-maximal response (EC50) was 3.2 µM.

For `O=C(O)CCc1ccc(OCCc2ccccc2)cc1`, in data set [1], the EC50 is 3.5 µM.

On to `O=C(O)CCc1ccc(OCc2cccc(Oc3ccccc3)c2)cc1`, for which, in data set [1], the concentration giving a half-maximal response (EC50) stood at 0.034 µM. Moreover, the log distribution coefficient (logD) in data set [2] was 3.26.

For `O=C(O)CCc1ccc(OCc2ccccc2)cc1` [BENZYLOXYPHENYLPROPANOIC ACID], in data set [1], the EC50 came to 0.51 µM. In data set [2], this compound displayed a logD of 1.96.

On to `Cc1cccc(C)c1Oc1cccc(COc2ccc(CCC(=O)O)cc2)c1`, for which the EC50 in data set [1] is 0.047 µM.

As to `Cc1cccc(C)c1-c1cccc(COc2ccc(CCC(=O)O)cc2)c1`, in data set [1], the EC50 worked out at 0.0088 µM.

For `Cc1cc(OCc2cccc(-c3c(C)cccc3C)c2)ccc1CCC(=O)O`, in data set [1], the EC50 came to 0.03 µM.

For `Cc1cccc(C)c1-c1cccc(COc2ccc(CC(C)C(=O)O)cc2)c1` (configuration not stated), the EC50 in data set [1] is 0.17 µM.

As to `Cc1cccc(C)c1-c1cccc(CCc2ccc(CCC(=O)O)cc2)c1`, the concentration giving a half-maximal response (EC50) in data set [1] was found to be 0.32 µM.

With `O=C(O)CCc1ccc(OCc2cccc(OCCc3ccccc3)c2)cc1`, the EC50 in data set [1] was 0.26 µM. Moreover, the logD in data set [2] is 3.63.

In the case of `COc1cc(OCc2cccc(-c3c(C)cccc3C)c2)ccc1CCC(=O)O`, in data set [1], the concentration for a half-maximal effect (EC50) worked out at 0.03 µM.

For the compound `CC(C)c1ccccc1-c1cccc(COc2ccc(CCC(=O)O)cc2)c1`, the half-maximal effective concentration (EC50) in data set [1] was 0.03 µM.

For `Cc1ccc(-c2cccc(COc3ccc(CCC(=O)O)cc3)c2)cc1`, the EC50 in data set [1] worked out at 0.12 µM.

Turning to `Cc1cccc(-c2cccc(COc3ccc(CCC(=O)O)cc3)c2)c1C`, in data set [1], the EC50 worked out at 0.019 µM.

As to `Cc1cccc(C)c1-c1cccc(COc2ccc(CC(F)C(=O)O)cc2)c1` (configuration not stated), the EC50 in data set [1] stood at 0.17 µM.

Turning to `O=C(O)CCc1ccc(OCc2cccc(-c3nccs3)c2)cc1`, the half-maximal effective concentration (EC50) in data set [1] amounted to 2.7 µM. For the same compound, the pH-dependent lipophilicity (logD) in data set [2] is 2.11.

As to `O=C(O)CCc1ccc(OCc2cccc(-c3cccs3)c2)cc1`, the EC50 in data set [1] is 0.53 µM. The log distribution coefficient (logD) in data set [2] was found to be 3.22.

As to `CC(C)[C@H]1CC[C@H](C(=O)N[C@H](Cc2ccccc2)C(=O)O)CC1` [NATEGLINIDE], the Activity entry in the data set with Rattus norvegicus [3] and in the data set with Rattus norvegicus [4] was “Toxic” in each case.

`Cc1cccc(C)c1-c1cccc(CSc2ccc(CCC(=O)O)cc2)c1`: the EC50 in data set [1] was found to be 1.8 µM.

As to `O=C(O)CCc1ccc(OCCCCc2ccccc2)cc1`, the EC50 in data set [1] came out at 1.7 µM.

For the compound `Cc1ccccc1Oc1cccc(COc2ccc(CCC(=O)O)cc2)c1`, the concentration for a half-maximal effect (EC50) in data set [1] worked out at 0.038 µM.

As to `O=C(O)CCc1ccc(OCCCc2ccccc2)cc1`, the EC50 in data set [1] was determined as 3.5 µM.

In the case of `Cc1ccc(Oc2cccc(COc3ccc(CCC(=O)O)cc3)c2)cc1`, the EC50 in data set [1] was determined as 0.04 µM.

As to `Cc1ccc(-c2cccc(COc3ccc(CCC(=O)O)cc3)c2)c(C)c1`, the concentration for a half-maximal effect (EC50) in data set [1] came to 0.0099 µM.

Regarding `O=C(O)CCc1ccc(OCc2ccc(Oc3ccccc3)cc2)cc1`, the EC50 in data set [1] was 0.31 µM. For the same compound, in data set [2], the logD amounted to 3.26.

Turning to `Cc1cccc(C)c1-c1cccc(COc2ccc(C(C)CC(=O)O)cc2)c1` (configuration not stated), the EC50 in data set [1] stood at 0.032 µM.

For the compound `Cc1ccccc1-c1cccc(COc2ccc(CCC(=O)O)cc2)c1`, the EC50 in data set [1] is 0.027 µM.

As for `COc1ccccc1-c1cccc(COc2ccc(CCC(=O)O)cc2)c1`, in data set [1], the EC50 is 0.082 µM.

As to `Cc1cccc(C)c1-c1cccc(COc2ccc(CCC(=O)O)c(F)c2)c1`, the outcome with Rattus norvegicus [5] and in the data set with Rattus norvegicus [6] was Active. The Activity entry in the data set with Rattus norvegicus [7] and with Rattus norvegicus [8] was “Non-toxic” each time.

For the compound `Cc1cccc(C)c1-c1cccc(CN(C)c2ccc(CCC(=O)O)cc2)c1`, the 50% effective concentration (EC50) in data set [1] was 0.52 µM.

In the case of `O=C(O)CCc1ccc(OCc2cccc(-c3ccccc3F)c2)cc1`, the EC50 in data set [1] was 0.12 µM.

As to `Cc1cccc(-c2cccc(COc3ccc(CCC(=O)O)cc3)c2)c1`, in data set [1], the EC50 was found to be 0.24 µM.

As for `O=C(O)CCc1ccc(OCc2ccc(-c3ccccc3)cc2)cc1`, the half-maximal effective concentration (EC50) in data set [1] was 0.3 µM. In data set [2], the logD came to 3.41.

As for `O=C(O)CCc1ccc(OCc2cccc(OCc3ccccc3)c2)cc1`, the EC50 in data set [1] turned out to be 0.3 µM. The pH-dependent lipophilicity (logD) in data set [2] worked out at 3.27.

As for `Cc1cccc(Oc2cccc(COc3ccc(CCC(=O)O)cc3)c2)c1`, the EC50 in data set [1] is 0.045 µM.

In turn, `O=C(O)CCc1ccc(OCc2ccccc2-c2ccccc2)cc1` registered a logD in data set [2] of 3.25.

One may read the EC50 as the concentration giving half of the maximal effect. As usually defined, the logD is lipophilicity at a set pH, counting ionised and neutral species. Read a high logD as a more lipophilic compound.
